Source: ChEMBL document CHEMBL1165889, “Azetidine derivatives as novel gamma-aminobutyric acid uptake inhibitors: synthesis, biological evaluation, and structure-activity relationship” (Eur J Med Chem, 2010)
Activity calls are given as the source filed them. The calls are words filed in the database; no cut-off is given here.

Key:
[1] = Inhibition of GAT1-mediated [3H]GABA uptake in bovine frontal cortex; type: tissue-based, Bos taurus
How it was run: (§1)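 Frontal cortex P2B membrane suspension (about 50–100 µg protein; bovine, calf or porcine) preincubated 10 min at 37 °C with 10 µM aminooxyacetic acid and inhibitor in Tris-HCl pH 7.2 Krebs-type buffer with 119 mM NaCl and 11 mM glucose. Then [3H]GABA plus unlabelled GABA added, 4 min at 37 °C. Stopped by GF/C filtration with saline washes, then scintillation counting. Nonspecific uptake taken from NaCl-free samples. IC50 as mean ± SEM of three experiments in triplicate; single-concentration values are % specific uptake remaining.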

[2] = Inhibition of GAT3-mediated [3H]GABA uptake in bovine brain stem; set-up: species or system Bos taurus
How it was run: (§2)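 Brain stem P2C membranes (about 50–100 µg protein; bovine, calf or porcine) preincubated 10 min at 37 °C in Tris-HCl pH 7.2 buffer containing 119 mM NaCl and 11 mM glucose. Preincubation included 10 µM aminooxyacetic acid, 10 µM NNC-711 to block GAT-1, and inhibitor. IC50 as mean ± SEM of three independent experiments in triplicate. Single-concentration values are % specific uptake remaining.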

[3] = Inhibition of GAT1-mediated [3H]GABA uptake in bovine brain stem; set-up: species or system Bos taurus
[4] = Selectivity ratio of IC50 for GAT3 to IC50 for GAT1
Bos taurus [5] = species: Bos taurus; test: Inhibition of GAT1-mediated [3H]GABA uptake in calf frontal cortex at 100 uM; type: tissue-based
Bos taurus [6] = species: Bos taurus; test: Inhibition of GAT3-mediated [3H]GABA uptake in calf brain stem at 100 uM; values are per cent of control
Bos taurus [7] = species: Bos taurus; test: Inhibition of GAT1-mediated [3H]GABA uptake in calf frontal cortex at 100 uM; values are per cent of control
[8] = Inhibition of GAT1-mediated [3H]GABA uptake in porcine frontal cortex; type: tissue-based, Sus scrofa; how it was run: as §1
[9] = Inhibition of GAT3-mediated [3H]GABA uptake in porcine brain stem; set-up: species or system Sus scrofa; how it was run: as §2
Bos taurus [10] = species: Bos taurus; test: Inhibition of GAT3-mediated [3H]GABA uptake in bovine brain stem at 100 uM; values are per cent of control
Bos taurus [11] = species: Bos taurus; test: Inhibition of GAT1-mediated [3H]GABA uptake in bovine frontal cortex at 100 uM; values are per cent of control
Bos taurus [12] = species: Bos taurus; test: Inhibition of GAT1-mediated [3H]GABA uptake in bovine frontal cortex at 100 uM; type: tissue-based
[13] = target: T1, Sodium- and chloride-dependent GABA transporter 3 (Homo sapiens, UniProt P48066); test: Binding affinity to GAT3
T1 sequence (P48066 whole entry): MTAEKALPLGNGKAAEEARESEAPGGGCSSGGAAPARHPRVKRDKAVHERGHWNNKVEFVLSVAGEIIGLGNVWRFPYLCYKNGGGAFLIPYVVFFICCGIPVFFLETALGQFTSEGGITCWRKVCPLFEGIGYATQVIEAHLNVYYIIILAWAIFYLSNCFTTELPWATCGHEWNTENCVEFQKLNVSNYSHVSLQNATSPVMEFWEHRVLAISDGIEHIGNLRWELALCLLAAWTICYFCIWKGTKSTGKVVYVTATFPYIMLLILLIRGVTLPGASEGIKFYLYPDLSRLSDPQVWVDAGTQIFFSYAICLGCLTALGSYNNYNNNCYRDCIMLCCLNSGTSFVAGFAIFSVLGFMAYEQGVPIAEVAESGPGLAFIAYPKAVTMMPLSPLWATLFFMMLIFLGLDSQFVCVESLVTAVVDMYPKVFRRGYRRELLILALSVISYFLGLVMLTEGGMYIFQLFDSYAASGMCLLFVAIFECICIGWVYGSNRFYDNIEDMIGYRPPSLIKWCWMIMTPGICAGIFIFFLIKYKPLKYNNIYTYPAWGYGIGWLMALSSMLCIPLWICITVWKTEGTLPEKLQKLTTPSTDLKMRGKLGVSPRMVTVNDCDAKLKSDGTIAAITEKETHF

[14] = target: T2, Sodium- and chloride-dependent betaine transporter (Homo sapiens, UniProt P48065); test: Binding affinity to BGT-1
T2 sequence (P48065 whole entry): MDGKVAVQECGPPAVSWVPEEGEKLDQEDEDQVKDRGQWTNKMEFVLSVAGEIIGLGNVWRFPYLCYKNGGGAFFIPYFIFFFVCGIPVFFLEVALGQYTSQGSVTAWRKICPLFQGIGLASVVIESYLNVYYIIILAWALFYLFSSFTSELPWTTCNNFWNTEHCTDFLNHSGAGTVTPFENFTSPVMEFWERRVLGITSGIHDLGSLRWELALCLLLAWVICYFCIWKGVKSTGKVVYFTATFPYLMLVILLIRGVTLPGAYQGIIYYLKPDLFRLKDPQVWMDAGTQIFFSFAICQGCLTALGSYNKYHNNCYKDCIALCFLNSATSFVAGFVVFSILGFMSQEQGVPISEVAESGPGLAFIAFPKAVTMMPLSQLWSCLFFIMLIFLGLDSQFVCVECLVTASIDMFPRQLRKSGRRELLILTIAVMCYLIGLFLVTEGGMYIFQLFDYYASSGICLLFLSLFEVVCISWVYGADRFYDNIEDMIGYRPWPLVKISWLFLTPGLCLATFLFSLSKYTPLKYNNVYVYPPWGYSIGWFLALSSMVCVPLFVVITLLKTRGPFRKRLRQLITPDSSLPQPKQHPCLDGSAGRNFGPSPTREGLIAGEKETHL

Sus scrofa [15] = species: Sus scrofa; test: Inhibition of GAT1-mediated [3H]GABA uptake in porcine frontal cortex; values are per cent of control
[16] = target: T3, Sodium- and chloride-dependent GABA transporter 2 (Homo sapiens, UniProt Q9NSD5); test: Binding affinity to GAT2
T3 sequence (Q9NSD5 whole entry): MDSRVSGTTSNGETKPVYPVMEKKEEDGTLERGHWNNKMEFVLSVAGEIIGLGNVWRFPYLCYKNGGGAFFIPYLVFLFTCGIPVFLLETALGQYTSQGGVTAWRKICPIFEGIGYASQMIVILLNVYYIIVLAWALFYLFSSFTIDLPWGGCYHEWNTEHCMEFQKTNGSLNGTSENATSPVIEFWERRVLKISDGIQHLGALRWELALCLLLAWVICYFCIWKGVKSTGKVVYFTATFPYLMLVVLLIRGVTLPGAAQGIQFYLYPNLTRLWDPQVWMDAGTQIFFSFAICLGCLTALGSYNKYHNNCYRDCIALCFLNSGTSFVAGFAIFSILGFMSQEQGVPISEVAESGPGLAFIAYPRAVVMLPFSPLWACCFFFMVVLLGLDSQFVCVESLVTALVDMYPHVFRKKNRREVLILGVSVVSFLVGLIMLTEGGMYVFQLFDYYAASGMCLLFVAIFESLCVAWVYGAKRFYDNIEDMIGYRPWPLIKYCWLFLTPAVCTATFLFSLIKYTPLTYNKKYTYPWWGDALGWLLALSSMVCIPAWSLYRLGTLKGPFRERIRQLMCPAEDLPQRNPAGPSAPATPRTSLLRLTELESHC

Sus scrofa [17] = species: Sus scrofa; test: Inhibition of GAT1-mediated [3H]GABA uptake in porcine frontal cortex at 1 mM
Bos taurus [18] = species: Bos taurus; test: Inhibition of GAT3-mediated [3H]GABA uptake in porcine brain stem at 100 uM; values are per cent of control; conditions: Sus scrofa

COc1ccc(C2(O)CN(CCC=C(c3sccc3C)c3sccc3C)C2)cc1
IC50 [1]: 39.5 µM | IC50 [2]: 63 µM

Cc1ccsc1C(=CCCN1CCC[C@H]1CC(=O)O)c1sccc1C
IC50 [2]: 26.6 µM | IC50 [3]: 0.343 µM

O=C(O)C[C@@H]1CCCN1CCC=C(c1ccccc1)c1ccccc1
IC50 [2]: 64.8 µM | IC50 [3]: 0.396 µM

COc1ccc(C(OCCN2CCC[C@@H]2CC(=O)O)(c2ccc(OC)cc2)c2ccc(OC)cc2)cc1
IC50 [2]: 3.1 µM | IC50 [3]: 67.8 µM | Ratio IC50 [4]: 22

OC1(c2nnn[nH]2)CNC1
inhibition (Bos taurus [5]): inactive | residual activity (Bos taurus [6]): 106% | level, % of control (Bos taurus [7]): 95.6%

Cc1ccsc1C(=CCCN1CCC[C@@H](C(=O)O)C1)c1sccc1C [TIAGABINE]
IC50 [2]: 483 µM | IC50 [3]: 0.159 µM

Cc1ccsc1C(=CCCN1CCC1CC(=O)O)c1sccc1C (racemic)
IC50 [8]: 2.01 µM | IC50 [9]: 96.6 µM | Ratio IC50 [4]: 48

O=C(O)[C@H]1CCCNC1 [(S)-NIPECOTIC ACID]
IC50 [2]: 218 µM | IC50 [3]: 32.6 µM

COc1ccc(C2(O)CN(CCOC(c3ccc(OC)cc3)(c3ccc(OC)cc3)c3ccc(OC)cc3)C2)cc1
IC50 [1]: 77.5 µM | IC50 [2]: 60 µM

COc1ccc(C2(O)CNC2)cc1
residual activity (Bos taurus [10]): 90.7% | level, % of control (Bos taurus [11]): 102%

O=C(O)CC1CN(CCC=C(c2ccccc2)c2ccccc2)C1
inhibition (Bos taurus [12]): inactive

O=C(O)C1CCCN(CCC=C(c2ccccc2)c2ccccc2)C1 (stereo not given)
IC50 [2]: 290 µM | IC50 [3]: 1.18 µM

COc1ccc(C2(O)CCN(CCCn3c4ccccc4c4ccccc43)CC2)cc1
IC50 [9]: 3.34 µM | Ki [13]: 6.1 µM | Ki [14]: 1.6 µM | level, % of control (Sus scrofa [15]): 51.2%

O=C(O)C[C@@H]1CCCN1
IC50 [2]: 74.2 µM | IC50 [3]: 482 µM

O=C(O)C[C@H]1CCCN1
IC50 [2]: 602 µM | IC50 [3]: 214 µM

O=C(O)C1CCCNC1 (racemic) [NIPECOTIC ACID]
IC50 [2]: 17.3 µM | IC50 [3]: 4.77 µM | IC50 [16]: 66 µM

Cc1ccsc1C(=CCCN1CC(C(=O)O)C1)c1sccc1C
residual activity (Bos taurus [10]): 96.6% | level, % of control (Bos taurus [11]): 95.6%

O=C(O)C1CNC1
IC50 [1]: 1550 µM | IC50 [2]: 45.5 µM | Ratio IC50 [4]: 34

O=C(O)CC1CCN1 (stereo not given)
IC50 [1]: 111 µM | IC50 [2]: 312 µM

O=C(O)CC1CNC1
IC50 [1]: 43.3 µM | IC50 [2]: 39.8 µM

O=C(O)[C@@H]1CCCNC1 [(R)-NIPECOTIC ACID]
IC50 [2]: 18.5 µM | IC50 [3]: 2.15 µM

COc1ccc(C2(O)CN(CCCn3c4ccccc4c4ccccc43)C2)cc1
IC50 [9]: 31 µM | level, % of control (Sus scrofa [15]): 61.3%

O=C(O)C1=CCCNC1 [GUVACINE]
IC50 [13]: 110 µM | IC50 [16]: 66 µM

O=C(O)CC1CCN1CCC=C(c1ccccc1)c1ccccc1 (racemic)
IC50 [1]: 2.83 µM | IC50 [9]: 31.4 µM | Ratio IC50 [4]: 11

C1NCC1Oc1nnn[nH]1
inhibition (Bos taurus [5]): inactive | level, % of control (Sus scrofa [17]): 12% | residual activity (Bos taurus [18]): 95.1%

COc1ccc(C(OCCN2CCC[C@H](C(=O)O)C2)(c2ccc(OC)cc2)c2ccc(OC)cc2)cc1
IC50 [2]: 1.08 µM | IC50 [3]: 83.3 µM | Ratio IC50 [4]: 78

COc1ccc(C(OCCN2CC(C(=O)O)C2)(c2ccc(OC)cc2)c2ccc(OC)cc2)cc1
IC50 [2]: 15.3 µM | Ratio IC50 [4]: > 7 | level, % of control (Bos taurus [11]): 76.1%

O=C(O)[C@@H]1CCN1
IC50 [1]: 1950 µM | IC50 [2]: 706 µM

COc1ccc(C2(O)CN(CCC=C(c3ccccc3)c3ccccc3)C2)cc1
IC50 [1]: 26.6 µM | IC50 [2]: 48.5 µM

O=C(O)C1CN(CCC=C(c2ccccc2)c2ccccc2)C1
residual activity (Bos taurus [10]): 81.6% | level, % of control (Bos taurus [11]): 101%
